The record followed here is the RNAGym collection of RNA variant scans (doi:10.1038/nmeth.2970).

B1: NELF-E aptamer (parent)
chain: CCCAACGACUGCCGAGCGAGAUUACGCUUGAGCGCCCCACUGAGGAUGCCCACGGGCGAUUGGGGCACGG

Variants of B1 are the subject of this data set. Description: HiTS-RAP. Particulars: with NELF-E (Drosophila). In a few lines:
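Kd came from weighted Hill fits to the first binding curve, with intensities normalised to sequencing intensity and averaged per sequence, keeping only fits whose variance was below 1,000,000. That curve was imaged on an Illumina GAIIx flowcell, where sequenced aptamer DNA templates with a T7 promoter and ter site had been transcribed in situ by T7 RNA polymerase and halted by GST-Tus (30 minutes, 37°C). Before each image, clusters equilibrated for 30 minutes at room temperature with NELF-E-mOrange at 0.064 to 1000 nM in HEPES binding buffer.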
Regarding CCCGACGACUGCCGAGCGAGAUUACGCUUGAGCGCCCCACUGCGGAUGCCCACGGGCGAUUGGGGCACGG [A4G A43C], the Kd was 90.1 nM. Under CCCGACGACUGCCGAGCGAGAUUACGCUUGAGAGCCCCACUGAGGAUGCCCACGGGCGAUUGGGGCACGG [A4G C33A] stands 5.4 nM; under CCCGACGACUGCCGAGCGAGAUUACGCUUGAGUGCCCCACUGAGGAUGCCCACGGGCGAUUGGGGCACGG [A4G C33U], 5.81 nM. In the case of CCCGACGACUGCCGAGCGAGAUUACGCUUGAGGGCCCCACUGAGGAUGCCCACGGGCGAUUGGGGCACGG [A4G C33G], the Kd worked out at 5.81 nM. For the variant CCCGACGACUGCCGAGCGAGAUUACGCUUGAGCGCCCCACUGAGGAUGCCUACGGGCGAUUGGGGCACGG [A4G C51U], the Kd was determined as 7.58 nM. CCCGACGACUGCCGAGCGAGAUUACGCUUGAGCGCCCCACUGAGGAUGCCGACGGGCGAUUGGGGCACGG [A4G C51G]: the Kd was 4.36 nM. As for CCCGACGACUGCCGAGCGAGAUUACGCUUGAGCGCCCCACUGAGGAUGCCAACGGGCGAUUGGGGCACGG [A4G C51A], the Kd is 9.97 nM. With CCCGACGACUGCCGAGCGAGAUUACGCUUGUGCGCCCCACUGAGGAUGCCCACGGGCGAUUGGGGCACGG [A4G A31U], the Kd is 6.57 nM. CCCGACGACUGCCGAGCGAGAUUACGCUUGGGCGCCCCACUGAGGAUGCCCACGGGCGAUUGGGGCACGG [A4G A31G]: the Kd turned out to be 7.17 nM. For CCCGACGACUGCCGAGCGAGAUUACGCUUGCGCGCCCCACUGAGGAUGCCCACGGGCGAUUGGGGCACGG [A4G A31C], the equilibrium dissociation constant (Kd) is 4.18 nM. As for CCCGACGACUUCCGAGCGAGAUUACGCUUGAGCGCCCCACUGAGGAUGCCCACGGGCGAUUGGGGCACGG [A4G G11U], the dissociation constant Kd was determined as 6.46 nM. As for CCCGACGACUACCGAGCGAGAUUACGCUUGAGCGCCCCACUGAGGAUGCCCACGGGCGAUUGGGGCACGG [A4G G11A], the dissociation constant (Kd) is 6.4 nM. Under CCCGACGACUGCCGAGCGAGAUUACGCUUGAGCGCCCCGCUGAGGAUGCCCACGGGCGAUUGGGGCACGG [A4G A39G] stands 10.6 nM; under CCCGACGACUGCCGAGCGAGAUUACGCUUGAGCGCCCCCCUGAGGAUGCCCACGGGCGAUUGGGGCACGG [A4G A39C], 30.7 nM. With CCCGACGACUGCCGAGCGAGAUUACGCUUGAGCGCCCCUCUGAGGAUGCCCACGGGCGAUUGGGGCACGG [A4G A39U], the Kd came out at 25.9 nM. CCCGACUACUGCCGAGCGAGAUUACGCUUGAGCGCCCCACUGAGGAUGCCCACGGGCGAUUGGGGCACGG [A4G G7U]: the Kd turned out to be 6.07 nM. In the case of CCCGACAACUGCCGAGCGAGAUUACGCUUGAGCGCCCCACUGAGGAUGCCCACGGGCGAUUGGGGCACGG [A4G G7A], the Kd amounted to 6.95 nM.

As for CCCGACCACUGCCGAGCGAGAUUACGCUUGAGCGCCCCACUGAGGAUGCCCACGGGCGAUUGGGGCACGG [A4G G7C], the dissociation constant Kd turned out to be 7.38 nM. For the variant CCCGACGACUGCCGAGCGAGAUUACGCUUGAGCGCCCCACUGAGGAUGCCCCCGGGCGAUUGGGGCACGG [A4G A52C], the Kd was 6.42 nM. Consider CCCGACGACUGCCGAGCGAGAUUACGCUUGAGCGCCCCACUGAGGAUGCCCUCGGGCGAUUGGGGCACGG [A4G A52U], for which the dissociation constant Kd worked out at 18.3 nM. On to CCCGACGACUGCCGAGCGAGAUUACGCUUGAGCGCCCCACUGAGGAUGCCCGCGGGCGAUUGGGGCACGG [A4G A52G], for which the Kd came to 4.59 nM.

In the case of CCCGACGACUGCCGAGGGAGAUUACGCUUGAGCGCCCCACUGAGGAUGCCCACGGGCGAUUGGGGCACGG [A4G C17G], the Kd amounted to 5.57 nM.

For CCCGACGACUGCCGAGAGAGAUUACGCUUGAGCGCCCCACUGAGGAUGCCCACGGGCGAUUGGGGCACGG [A4G C17A], the Kd was 4.31 nM. For CCCGACGACUGCCGAGUGAGAUUACGCUUGAGCGCCCCACUGAGGAUGCCCACGGGCGAUUGGGGCACGG [A4G C17U], the dissociation constant Kd turned out to be 5.09 nM.

Regarding CCCGACGACUGCCGAGCGAGAUUACGCUUGAGCGUCCCACUGAGGAUGCCCACGGGCGAUUGGGGCACGG [A4G C35U], the equilibrium dissociation constant (Kd) was 13.5 nM.

As to CCCGACGACUGCCGAGCGAGAUUACGCUUGAGCGACCCACUGAGGAUGCCCACGGGCGAUUGGGGCACGG [A4G C35A], the Kd is 9.55 nM.

For CCCGACGACUGCCGAGCGAGAUUACGCUUGAGCGCCACACUGAGGAUGCCCACGGGCGAUUGGGGCACGG [A4G C37A], the Kd worked out at 12.3 nM.

Take CCCGACGACUGCCGAGCGAGAUUACGCUUGAGCGCCGCACUGAGGAUGCCCACGGGCGAUUGGGGCACGG [A4G C37G]: the dissociation constant (Kd) stood at 6.99 nM. Under CCCGACGACUGCCGAGCGAGAUUACGCUUGAGCGCCUCACUGAGGAUGCCCACGGGCGAUUGGGGCACGG [A4G C37U] stands 13.2 nM; under CCCGACGACUGGCGAGCGAGAUUACGCUUGAGCGCCCCACUGAGGAUGCCCACGGGCGAUUGGGGCACGG [A4G C12G], 5.9 nM. As to CCCGACGACUGUCGAGCGAGAUUACGCUUGAGCGCCCCACUGAGGAUGCCCACGGGCGAUUGGGGCACGG [A4G C12U], the Kd came to 5.25 nM.

For CCCGACGACUGACGAGCGAGAUUACGCUUGAGCGCCCCACUGAGGAUGCCCACGGGCGAUUGGGGCACGG [A4G C12A], the dissociation constant Kd turned out to be 5.36 nM. Regarding CCCGACGACUGCCGAGCGAGAUUACGCUUGAGCGCCCCACUGAGGAUGUCCACGGGCGAUUGGGGCACGG [A4G C49U], the dissociation constant Kd worked out at 20.8 nM. For CCCGACGACUGCCGAGCGAGAUUACGCUUGAGCGCCCCACUGAGGAUGCCCAUGGGCGAUUGGGGCACGG [A4G C53U], the equilibrium dissociation constant (Kd) was determined as 3.85 nM.

In the case of CCCGACGACUGCCGAGCGAGAUUACGCUUGAGCGCCCCACUGAGGAUGCCCAGGGGCGAUUGGGGCACGG [A4G C53G], the Kd turned out to be 7.58 nM.

As for CCCGACGACUGCCGAGCGAGAUUACGCUUGAGCGCCCCACUGAGGAUGCCCAAGGGCGAUUGGGGCACGG [A4G C53A], the equilibrium dissociation constant (Kd) was 6.64 nM.

For CCCGAGGACUGCCGAGCGAGAUUACGCUUGAGCGCCCCACUGAGGAUGCCCACGGGCGAUUGGGGCACGG [A4G C6G], the dissociation constant Kd was 5.28 nM.

CCCGAUGACUGCCGAGCGAGAUUACGCUUGAGCGCCCCACUGAGGAUGCCCACGGGCGAUUGGGGCACGG [A4G C6U]: the dissociation constant Kd was determined as 6.08 nM.

Consider CCCGAAGACUGCCGAGCGAGAUUACGCUUGAGCGCCCCACUGAGGAUGCCCACGGGCGAUUGGGGCACGG [A4G C6A], for which the Kd was 6.8 nM.

As a reminder, the Kd is the free concentration of one partner at which half of the binding sites on the other are occupied at equilibrium, for simple one-to-one binding.
